Series [1] has as its system HepG2. The series is described as follows: Ratio IC50 for SCD-1 activity in organic anion transporting polypeptides-deficient human HepG2 cells to IC50 for SCD-1 activity in Sprague-Dawley rat Hepatocytes expressing organic anion transporting polypeptides. Format: cell-based. The essentials: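 Cellular SCD IC50s measured in human HepG2 cells (lacking active OATPs) and in rat hepatocytes (active OATPs). Hepatocytes preincubated with compound for 15 min at 37 °C, then given 14C-stearic acid (final 0.5 μCi/ml) for 1 h with shaking. Lipids hydrolysed in 2N NaOH at 75 °C, acidified and extracted. Radiolabelled oleic and stearic acid resolved by HPLC with flow scintillation detection. Mean of at least n = 3. HepG2 IC50 divided by hepatocyte IC50.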

In series [2] the target is T1, Acyl-CoA desaturase 1 (Rattus norvegicus, UniProt P07308).
T1 sequence (P07308 whole entry): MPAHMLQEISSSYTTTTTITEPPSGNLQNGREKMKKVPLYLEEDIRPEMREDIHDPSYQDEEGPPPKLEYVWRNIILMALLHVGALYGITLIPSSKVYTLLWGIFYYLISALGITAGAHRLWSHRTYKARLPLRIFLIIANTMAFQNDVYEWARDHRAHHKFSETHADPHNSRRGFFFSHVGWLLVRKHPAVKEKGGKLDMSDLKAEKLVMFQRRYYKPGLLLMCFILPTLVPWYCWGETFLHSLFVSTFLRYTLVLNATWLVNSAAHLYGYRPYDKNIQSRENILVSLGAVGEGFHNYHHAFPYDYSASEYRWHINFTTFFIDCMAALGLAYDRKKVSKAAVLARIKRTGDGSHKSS
The series is described as follows: Inhibition of SCD-1 activity in Sprague-Dawley rat microsome assessed as reduction in [I-14C] stearoyl CoA desaturation by scintillation counting. It counts as microsomes.

The nature of series [3]: Ratio drug uptake in liver to plasma of C57BL6 mouse at 10 mg/kg, po measured 6 hrs post dose. Format: ADME, organism-based. Set-up: dose 10 mg/kg, route oral. To be noted: liver and plasma. The essentials: (§1)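 Single oral dose of 10 mg/kg in 0.5% methylcellulose to fed C57BL6 mice (n = 2). Animals sacrificed 6 h post dose. Plasma, liver, skin and Harderian gland collected. Tissues homogenized in MeCN/water with internal standard and drug quantified by LC-MS against a standard curve made in blank plasma. Concentration ratio calculated.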

For series [4], the system named is Liver. The series is described as follows: Ratio drug uptake in liver to harderian gland of C57BL6 mouse at 10 mg/kg, po measured 6 hrs post dose. It counts as ADME, organism-based. Also noted: dose 10 mg/kg, route oral. To be noted: in vivo. An outline of the steps: as §1
The target in series [5] is T1, Acyl-CoA desaturase 1. The series is described as follows: Inhibition of SCD-1 activity in Sprague-Dawley rat Hepatocytes expressing organic anion transporting polypeptides assessed as reduction in [I-14C] […] desaturation by scintillation counting. It counts as cell-based, Hepatocyte. The essentials: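 Rat hepatocytes (4 × 10^6 cells/mL) were preincubated with compound for 15 min at 37 °C/5% CO2. 14C-stearic acid (final 0.5 μCi/mL) was then added for 1 h with shaking. Cells were washed, hydrolyzed in 2N NaOH at 75 °C for 1 h, acidified and extracted. Radiolabeled oleic and stearic acids were quantified by HPLC with flow scintillation detection. Mean of at least n = 3.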

Series [6] has as its target T2, Stearoyl-CoA desaturase (Homo sapiens, UniProt O00767).
T2 sequence (O00767 whole entry): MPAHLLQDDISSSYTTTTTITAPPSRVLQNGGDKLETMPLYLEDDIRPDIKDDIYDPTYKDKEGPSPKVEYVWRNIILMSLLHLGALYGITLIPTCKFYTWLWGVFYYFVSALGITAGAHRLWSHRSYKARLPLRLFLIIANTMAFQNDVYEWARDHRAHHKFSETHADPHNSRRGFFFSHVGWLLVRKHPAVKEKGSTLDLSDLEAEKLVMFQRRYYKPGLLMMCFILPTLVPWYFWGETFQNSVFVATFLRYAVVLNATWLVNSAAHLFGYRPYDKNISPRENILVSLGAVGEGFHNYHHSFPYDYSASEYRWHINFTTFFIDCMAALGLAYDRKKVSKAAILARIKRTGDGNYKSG
The series is described as follows: Inhibition of SCD-1 activity in organic anion transporting polypeptides-deficient human HepG2 cells assessed as reduction in [I-14C] stearoyl CoA desaturation by scintillation counting. It counts as cell-based.

Series [7] deals with Mus musculus. The series is described as follows: Antidiabetic activity in diet-induced obese C57BL6 mouse assessed as reduction in liver triglyceride level at 20 mg/kg, po BID. It counts as functional, organism-based. Also noted: dose 20 mg/kg. The essentials: (§2)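 eDIO mice (high fat diet for at least 18 weeks) were dosed orally bid for 28 days, with n = 8–10/group. At termination, livers were collected for histological steatosis assessment and triglyceride measurement.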

For series [8], the system named is Mus musculus. Kind of series: Antidiabetic activity in diet-induced obese C57BL6 mouse assessed as reduction in liver steatosis at 20 to 60 mg/kg, po BID measured on day 28. It counts as functional, organism-based. An outline of the steps:
as §2

In series [9] the test system is Mus musculus. The series is described as follows: Antidiabetic activity in diet-induced obese C57BL6 mouse assessed as reduction in liver triglyceride level at 60 mg/kg, po BID. Format: functional, organism-based. Set-up: dose 60 mg/kg. An outline of the steps:
as §2

Series [10] has as its system Mus musculus. The series is described as follows: Antidiabetic activity in po dosed diet-induced obese fasted C57BL6 mouse assessed as increase in glucose clearance administered 1 hr before glucose challenge measured 12 hrs thereafter by OGTT. It counts as functional. To be noted: in the assay text read “2 hrs” for “12 hrs”. The essentials:
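Male C57/Bl6 mice were kept on a high fat diet for at least 14 weeks from 6 weeks of age, then fasted 16 h. Compound was given orally 1 h before a 2 g/kg oral glucose load.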

A short description of series [11]: Clearance in fasted C57BL6 mouse at 2 mg/kg, iv and 10 mg/kg, po BID. To be noted: in vivo. It counts as ADME, organism-based. The essentials: (§3)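 Fasted male C57BL6 mice received 2 mg/kg IV and 10 mg/kg PO. For the reference compound, IV was given as a solution in 60% PEG-200 and PO as a suspension in 1% methocel. Plasma levels were measured by LC-MS/MS. Values are the mean of n = 3 animals.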

Series [12] is described as follows: Oral bioavailability in C57BL6 mouse at 10 mg/kg BID. The settings on record: in vivo, in the assay text read “10 mg/kg” for “10 mg/kg BID”. It counts as ADME, organism-based. An outline of the steps:
(§4)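 Fasted male C57BL6 mice given 2 mg/kg IV and 10 mg/kg PO. Plasma drug levels measured by LC-MS/MS, mean of n = 3 animals, and PK parameters derived from these.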

A short description of series [13]: Half life in fasted C57BL6 mouse at 2 mg/kg, iv and 10 mg/kg, po BID. To be noted: in vivo. It counts as ADME, organism-based. An outline of the steps: as §3
Series [14] can be described thus: AUC in plasma of fasted C57BL6 mouse at 2 mg/kg, iv and 10 mg/kg, po BID. Format: ADME, organism-based. An outline of the steps:
as §3

The nature of series [15]: Cmax in plasma of fasted C57BL6 mouse at 2 mg/kg, iv and 10 mg/kg, po BID. Format: ADME, organism-based. An outline of the steps: as §3
Series [16] in a line: Volume of distribution in fasted C57BL6 mouse at 2 mg/kg, iv and 10 mg/kg, po BID. It counts as ADME, organism-based. To be noted: in vivo. An outline of the steps:
as §4

pIC50: −log10 of the molar value. Activity calls are given as the source filed them. Where only a bound is given, the exact number is not on record here.

In general, pIC50 refers to the IC50 on a negative log10 scale, so that one unit is a factor of ten. What is called Kp is tissue or fluid exposure divided by exposure in the circulation. Broadly, the bioavailability is the share of a dose that reaches the circulation, judged against a reference dose that is usually intravenous. A lower bioavailability goes with poor availability. By half-life is commonly meant the time needed for the level to fall by half in the phase considered. Lower therefore signals fast loss. A word on the AUC: it is the area under the concentration-time curve, a measure of exposure. Read a high AUC as high exposure. What is called Cmax is the peak of the concentration-time curve.

For `FC(F)(F)c1ccccc1OC1CCN(c2nnc(-c3nn[nH]n3)s2)CC1`, the Ratio IC50 in series [1] is more than 14. The pIC50 in series [2] was 6.56; in series [5] it was 5.46; in series [6] it was less than 4.30. In addition, in series [3], the Kp at 6 h came out at 15. Also, in series [4], the Ratio is 330.

Consider `O=C(O)Cn1nnc(-c2cc(N3CCC(Oc4cc(F)ccc4Br)CC3)no2)n1`, for which the outcome in [7] and in series [8] was Active. For the same compound, the outcome in series [9] was inactive. The Activity entry in series [10] was “Dose-dependent effect”.

`O=C([O-])Cn1nnc(-c2cc(N3CCC(Oc4cc(F)ccc4Br)CC3)no2)n1.[Na+]` returned a clearance in series [11] of 2.46 L/h/kg. The compound further yielded a bioavailability in series [12] of 12%. The half-life in [13] is 42 min. Moreover, the AUC in [14] is 1000 nM·h. Besides, the Cmax in series [15] came out at 0.4 µM. This compound also came in with a Vd in [16] of 1 L/kg.

Source of the values: ChEMBL document CHEMBL2150952 (J Med Chem, 2011).
